Screens from PubChem BioAssay.
KCNQ1 inh: inhibitors of human KCNQ1 channel, primary screen, cell-based, thallium flux, high-throughput; 310,000 tested, 1.3% active; B-score at 10 µM; CHO-K1 KCNQ1, FluxOR thallium flux fluorescence; active compounds read high; AID 2642, 2010;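 active = compounds whose thallium flux B-score, printed positive for inhibition, exceeds three library SD while starting fluorescence stays within three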;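 note: channel opened by potassium depolarization with thallium stimulus after 20 min compound exposure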
KCNK3 inh: human KCNK3 channel inhibitors, primary screen, CHO cells, FluxOR thallium flux, B-score; FluxOR fluorescence; active compounds read low; AID 602410, 2012; Potassium channel subfamily K member 3 (Homo sapiens), O14649; 340,000 tested, 0.84% active; B-score at 10 µM;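 active = B-score under library mean minus 4 SD, starting fluorescence ratio at most library mean plus 5 SD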;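 note: more negative B-score means stronger inhibition of thallium flux through KCNK3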
KCNK9 inh: KCNK9 potassium channel inhibitors, primary screen, HEK293 cells, thallium flux; Potassium channel subfamily K member 9 (Homo sapiens), Q9NPC2; FluxOR thallium flux fluorescence; active compounds read low; B-score at 10 µM; 310,000 tested, 1.2% active;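 active = ratio B-score over 3 SD below the library mean, with starting fluorescence within 5 SD of its mean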;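 note: negative B-score means less thallium flux so channel inhibition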
Target sequence (Q9NPC2 whole entry, looked up): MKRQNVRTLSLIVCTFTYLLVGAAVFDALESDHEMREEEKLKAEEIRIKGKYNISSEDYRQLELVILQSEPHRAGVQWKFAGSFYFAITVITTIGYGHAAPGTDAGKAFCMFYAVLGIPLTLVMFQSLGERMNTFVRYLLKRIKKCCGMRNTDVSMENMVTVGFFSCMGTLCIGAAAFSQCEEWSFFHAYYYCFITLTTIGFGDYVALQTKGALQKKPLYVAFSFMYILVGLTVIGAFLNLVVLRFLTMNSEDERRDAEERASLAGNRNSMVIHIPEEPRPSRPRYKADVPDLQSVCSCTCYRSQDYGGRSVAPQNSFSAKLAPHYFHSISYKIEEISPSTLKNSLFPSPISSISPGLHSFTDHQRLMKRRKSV
Kir21 inh: inhibitors of mouse Kir2.1 inward-rectifier potassium channel | AID 1672, 2009 | HEK293-Kir2.1, FluxOR thallium flux fluorescence; active compounds read low | B-score at 10 µM | 310,000 tested, 0.85% active | Inward rectifier potassium channel 2 (Mus musculus), P35561;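 active = fluorescence ratio B-score at or below minus 3 SD of library scores, with starting-brightness B-score within 2 SD, cut at about -4.2 in these data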;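 note: channel flux triggered by added potassium and thallium sulfate stimulus; B-score of peak minus minimum fluorescence over baseline after thallium stimulus; more negative B-score means stronger Kir2.1 block with less thallium influx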
KCNQ1 act: potentiators or activators of KCNQ1 channel, primary screen, cell-based, thallium flux, high-throughput; Potassium voltage-gated channel subfamily KQT member 1 (Homo sapiens), P51787; CHO-K1 KCNQ1, thallium flux FluxOR fluorescence; active compounds read high; B-score at 10 µM; 310,000 tested, 0.35% active;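 active = fluorescence ratio B-score, a plate-corrected score, at least three library SD, with initial intensity B-score within 5 SD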
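Material: CHO-K1 cells stably expressing KCNQ1. Medium: assay buffer for compound exposure, DMSO matched across wells. Reagent: K+/Tl+ depolarizing stimulus. Compound dosing: single-concentration screen. Times: 37 °C overnight plating, 90-min dark dye load, 20-min compound pretreatment. Technique: FluxOR Tl+ flux fluorescence.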
hERG rescue: hERG rescue from dofetilide block, primary screen, cell-based, CHO-hERG, FluxOR thallium flux, dofetilide IC70; Voltage-gated inwardly rectifying potassium channel KCNH2 (Homo sapiens), Q12809; dofetilide IC70 present; activation (rescue from dofetilide block), less the hit threshold, % at 10 µM; 310,000 tested, 0.51% active; AID 1511, 2009;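 active = activation above the mean of controls blocked by dofetilide plus 5 SD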;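 note: thallium influx through hERG after potassium depolarization seen as dye fluorescence rise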
* marks the source's active call; other numbers are inactive results; i = inactive; x = not tested or not shown. The list is not random: actives were taken first. Their share in the collection is about 3.8%.

SMILES | KCNQ1 inh | KCNK3 inh | KCNK9 inh | Kir21 inh | KCNQ1 act | hERG rescue
Cc1cccn2c(NCc3ccc4c(c3)OCO4)c(-c3ccc(O)cc3)nc12 | i | i | i | 0.19 | i | -5
C/C(CC(=O)Nc1ccccc1-c1ccccc1)=N\NC(=O)COc1ccc(C)cc1Br | 6* | i | i | -0.67 | i | -13
Cc1cc(N/N=C/c2ccc(Cl)cc2)nc(NCc2ccccc2)n1 | i | i | i | 1.2 | i | -3
O=C(Nc1nc(=O)c2ccccc2s1)c1ccc(F)cc1 | i | i | i | 0.82 | 23* | -3
COCCCNC(=O)CCCC(=O)NCCCOC | i | i | i | 0.62 | i | -7
CCOC(=O)C1=C(C)N(CC)C(=S)NC1c1ccc(Cl)cc1 (stereo not drawn) | i | i | i | -7.1* | i | -9
COc1ccccc1C(=O)Nc1cc(C)ccc1NC(=O)c1ccco1 | i | i | i | 0.05 | i | -5
Cn1nc(OC(=O)Nc2ccc(Cl)cc2)cc1C(F)(F)F | 8* | x | i | 0.96 | i | -14
CC(CCN1C(Nc2ccccc2)=NC[C@@H]1Cc1ccccc1)c1ccccc1 (stereo partly drawn) | i | i | i | -7.2* | i | -12
CC(C)CNC(=O)c1ccccc1NC(=O)c1ccc(CSc2ccccc2)cc1 | 7* | i | i | -0.07 | i | -17
COc1ccc(-n2cnc3ccccc3c2=O)c([N+](=O)[O-])c1 | i | i | i | 0.08 | i | 5.5*
O=C(NCc1ccc(F)cc1)C1CCCN(C(=O)NCc2ccccc2)C1 (stereo not drawn) | i | i | i | -0.03 | i | -4
O=C(N/N=C\c1cn(-c2ccccc2)nc1-c1ccccc1)c1ccc(Br)o1 | 13* | i | -7.1* | 1.9 | i | -9
O=C1/C(=C/c2ccc(N3CCOCC3)o2)SC(=Nc2ccccc2)N1CCc1c[nH]c2ccccc12 | 7* | i | i | -0.02 | i | -29
CN(C)c1cccc(C(=O)N2CCCC(C(=O)c3cc(F)ccc3F)C2)c1 (stereo not drawn) | i | i | i | 0.37 | 38* | -18
CN1C(=O)N(C)C(c2cccc([N+](=O)[O-])c2)C2=C1CCCC2=O (stereo not drawn) | i | i | i | -2.1 | i | -1
CN(C)c1ccc(NC(=O)Cn2ncn3c(cc4ccccc43)c2=O)cc1 | i | i | i | -0.04 | i | 8.9*
NC(=S)c1cnn2c(-c3cccc(C(F)(F)F)c3)ccnc12 | i | i | i | -1.3 | i | -7
O=C(NC(NNc1ccc([N+](=O)[O-])cc1)(C(F)(F)F)C(F)(F)F)c1ccccc1Cl | i | i | i | 0.96 | i | -9
CCC(=O)Nc1cccc(-c2cn3ccccc3n2)c1 | i | i | i | -0.3 | i | -5
COC(=O)c1ccc(CN2CCN(CCC(C)C)C(CCO)C2)cc1 (stereo not drawn) | 6* | i | i | -0.27 | i | -18
O=C1C(Cl)=C(Nc2ccccc2)C(=O)c2ccccc21 | i | i | i | -0.48 | i | -10
O=C(NC1CC2CCC(C1)N2C(=O)NCc1ccccc1)C1CC1 (stereo not drawn) | i | i | i | 0.65 | i | 13*
COC(=O)c1sc(NC(=O)COc2ccc(OC)cc2)nc1C | i | i | i | 1.3 | i | -1
Cc1cc(C(=O)Nc2nnc(C(F)(F)F)s2)cs1 | i | i | i | -0.06 | i | -5
SMILES | KCNQ1 inh | KCNK3 inh | KCNK9 inh | Kir21 inh | KCNQ1 act | hERG rescue
COc1ccc(-c2nc(=S)c3ccc4ccccc4c3[nH]2)cc1 | i | i | i | 0.01 | 77* | 63*
O=C(Nc1nc(-c2cccc([N+](=O)[O-])c2)cs1)C(c1ccccc1)c1ccccc1 | 11* | i | i | 0.34 | i | -10
Cc1ccc(N/N=C2\CS(=O)(=O)N(C)c3ccsc32)cc1 | i | i | i | 0.31 | i | -10
CC(C)(C)[C@H]1CCC(=O)N([C@H](CSc2ccc(Br)cc2)Cc2ccccc2)CC1 | x | i | x | x | x | x
Cc1ccc(S(=O)(=O)N(C)CCCC(=O)NC(C)(C)C)cc1 | i | i | i | -0.33 | i | -4
COc1ccc(NC(=S)N(CCN2CCCCC2)Cc2ccco2)cc1 | i | i | i | -0.72 | i | -21
COc1cccc(C(=O)NNC(=O)C(=O)Nc2cccc(Cl)c2C)c1 | i | i | i | 1.2 | 36* | 23*
NC1=NC[C@H](c2ccccc2)N1CC1CCCCC1 | i | i | i | 0.58 | i | -9
COc1cccc(-c2nn3c(-c4ccccn4)nnc3s2)c1 | i | i | i | 0.1 | i | -18
CC(C)(C)[C@@H]1CCC(=O)N(CC[C@H](Sc2ccccc2)c2ccccc2)CC1 | 6* | i | i | -0.96 | i | -4
Cc1ccc(-n2c(SCC(=O)O)nc3c(sc(=S)n3-c3ccc(C)c(C)c3)c2=O)cc1 | i | i | i | -0.04 | i | -4
Cc1ccc(-c2ccc(/C=N\n3cnnc3)o2)c(Br)c1 | i | i | i | 0.62 | i | -2
CS(=O)(=O)c1sc(C#N)c2c1C(=O)CC(c1ccccc1)C2 (stereo not drawn) | i | i | i | -5.9 | 27* | -10
Cc1ccc(S(=O)(=O)Nc2cc(C)c(O)cc2C)cc1 | i | i | i | -4.9* | i | -7
CCOc1ccc(/C=C/[N+](=O)[O-])c2ccccc12 | i | i | i | -8.3* | i | -6
CCN(CC)C(=O)CCn1nc(-c2ccc(C)cc2)c2ccccc2c1=O | i | i | i | 0.65 | i | -5
CCN1CCN(Cc2c(O)ccc3c2O/C(=C\c2ccccc2)C3=O)CC1 | i | i | i | -6.7 | i | -18
CCCCOP(=O)(OCCCC)C(Nc1ccc(C(=O)OCC)cc1)c1ccncc1 (stereo not drawn) | 6* | i | i | 0.29 | i | -11
Cc1c(Cl)c([N+](=O)[O-])nn1CC(=O)NCc1cccs1 | i | i | i | 1.4 | i | 4.8*
COc1ccc(Cl)cc1C(=O)N(Cc1nc(-c2cccc(C)c2)no1)C(C)C | i | i | i | -1.3 | i | -11
CC1CC2=C(NC(=S)NC2c2cccc(F)c2)/C(=C/c2cccc(F)c2)C1 (stereo not drawn) | i | i | i | 0.08 | i | -16
COc1ccc(NC(=O)COC(=O)c2cc(C)oc2C)cc1OC | x | i | x | x | x | x
CCC(C(=O)OCC(=O)NC(=O)c1ccccc1OC)c1ccccc1 (stereo not drawn) | i | i | i | -8.1* | i | -15
Cc1cc(OCC(=O)NCC(c2cccs2)N2CCOCC2)ccc1C(C)C (stereo not drawn) | i | i | i | -1.9 | i | -15
